pIC50: −log10 of the molar value. In brackets after ≈: the same amount, converted by molar mass. Activity calls are given as the source filed them. No cut-off for these calls is given here.
Legend:
Mus musculus [1] = organism: Mus musculus; conditions: MDA-MB-361, 25 mg/kg
[2] = Half life in nude mouse liver microsomes after 30 mins; format: ADME, Microsome
Procedure, shortened: (§1)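 Drug incubated with liver microsomes of the stated species (rat, nude mouse, human) for 30 min; half-life of drug determined.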

Mus musculus [3] = organism: Mus musculus; conditions: MDA-MB-361, 25 mg/kg; remark: listed apart in the source
[4] = Half life in rat liver microsomes after 30 mins; format: ADME, Microsome
Procedure, shortened: as §1

[5] = Half life in human liver microsomes after 30 mins; format: ADME, Microsome
Procedure, shortened: as §1

Mus musculus [6] = organism: Mus musculus; conditions: MDA-MB-361, 25 mg/kg; remark: listed apart in the source
[7] = Aqueous solubility of the compound at pH 7.4; format: physicochemical; conditions: buffer
Mus musculus [8] = organism: Mus musculus; conditions: MDA-MB-361, 25 mg/kg; remark: listed apart in the source
Mus musculus [9] = organism: Mus musculus; conditions: MDA-MB-361, 25 mg/kg; remark: listed apart in the source
PC-3 = experiment: cells; conditions: Homo sapiens, PC-3, 72 h
[10] = molecular target: Serine/threonine-protein kinase mTOR (Homo sapiens, UniProt P42345); experiment: Inhibition of mTOR
MDA-MB-361 = experiment: cells; conditions: Homo sapiens, MDA-MB-361, 72 h
Mus musculus [11] = organism: Mus musculus; conditions: MDA-MB-361, 10 mg/kg
Mus musculus [12] = organism: Mus musculus; conditions: MDA-MB-361, 10 mg/kg; remark: listed apart in the source
Mus musculus [13] = organism: Mus musculus; conditions: MDA-MB-361, 10 mg/kg; remark: listed apart in the source
Mus musculus [14] = organism: Mus musculus; conditions: MDA-MB-361, 10 mg/kg; remark: listed apart in the source
Mus musculus [15] = organism: Mus musculus; conditions: MDA-MB-361, 10 mg/kg; remark: listed apart in the source
[16] = molecular target: Phosphatidylinositol 4,5-bisphosphate 3-kinase catalytic subunit alpha isoform (Homo sapiens, UniProt P42336); experiment: Inhibition of human PI3Kalpha expressed in SF9 insect cells after 2 hrs by fluorescence polarization assay
Chain of Phosphatidylinositol 4,5-bisphosphate 3-kinase catalytic subunit alpha isoform (P42336 whole entry, canonical isoform): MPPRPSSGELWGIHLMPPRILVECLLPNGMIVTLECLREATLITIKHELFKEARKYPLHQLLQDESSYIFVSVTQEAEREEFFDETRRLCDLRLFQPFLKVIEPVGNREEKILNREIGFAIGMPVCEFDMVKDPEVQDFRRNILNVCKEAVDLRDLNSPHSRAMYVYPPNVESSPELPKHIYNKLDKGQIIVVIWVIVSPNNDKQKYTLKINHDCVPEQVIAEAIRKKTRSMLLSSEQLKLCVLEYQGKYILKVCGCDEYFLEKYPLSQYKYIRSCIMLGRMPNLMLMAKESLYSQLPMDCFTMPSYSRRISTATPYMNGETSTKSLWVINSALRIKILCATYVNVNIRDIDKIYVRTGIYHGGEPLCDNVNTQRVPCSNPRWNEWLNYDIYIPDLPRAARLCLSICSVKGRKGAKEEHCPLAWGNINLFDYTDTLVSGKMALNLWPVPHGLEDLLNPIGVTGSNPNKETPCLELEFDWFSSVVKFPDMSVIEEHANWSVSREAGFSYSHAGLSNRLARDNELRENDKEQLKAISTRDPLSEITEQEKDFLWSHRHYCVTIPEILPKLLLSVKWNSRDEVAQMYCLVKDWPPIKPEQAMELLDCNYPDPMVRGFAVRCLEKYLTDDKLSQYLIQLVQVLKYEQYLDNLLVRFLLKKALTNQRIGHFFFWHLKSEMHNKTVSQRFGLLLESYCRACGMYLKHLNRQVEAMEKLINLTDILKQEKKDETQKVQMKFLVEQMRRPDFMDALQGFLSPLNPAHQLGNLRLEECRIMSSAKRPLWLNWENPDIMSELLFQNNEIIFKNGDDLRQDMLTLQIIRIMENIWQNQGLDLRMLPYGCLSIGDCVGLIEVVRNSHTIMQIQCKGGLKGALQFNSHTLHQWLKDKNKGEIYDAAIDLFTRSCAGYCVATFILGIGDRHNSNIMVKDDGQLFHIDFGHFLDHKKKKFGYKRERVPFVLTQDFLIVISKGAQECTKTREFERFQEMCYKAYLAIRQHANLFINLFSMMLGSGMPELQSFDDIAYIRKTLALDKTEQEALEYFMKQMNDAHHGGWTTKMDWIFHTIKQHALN

Mus musculus [17] = experiment: In vivo inhibition of PI3K/mTOR in human MDA-MB-361 cells xenografted nude mouse assessed as induction of cleaved poly-adenosine-diphosphate-ribose polymerase at 50 mg/kg, iv after 8 hrs by immunoblotting; format: functional, organism-based; parameters: dose 50 mg/kg

| SMILES | half-life [2] | half-life [4] | half-life [5] | solubility [7] | pIC50 (PC-3) | pIC50 (MDA-MB-361) | further results |
| --- | --- | --- | --- | --- | --- | --- | --- |
| CN(C)C1CCN(C(=O)c2ccc(NC(=O)Nc3ccc(-c4nc(N5CCOCC5)nc(N5CCOCC5)n4)cc3)cc2)CC1 [GEDATOLISIB] | > 30 min | > 30 min | > 30 min | 15 µg/mL (≈ 24.4 µM) | – | – | inhibition (Mus musculus [11]): Active; inhibition (Mus musculus [12]): Active; inhibition (Mus musculus [13]): Active; inhibition (Mus musculus [14]): Active; inhibition (Mus musculus [1]): Active; inhibition (Mus musculus [15]): Active; inhibition (Mus musculus [3]): Active; inhibition (Mus musculus [6]): Active; inhibition (Mus musculus [8]): Active; inhibition (Mus musculus [9]): Active |
| COc1nc(-c2ccc(NC(=O)Nc3ccc(C(=O)N4CCN(C)CC4)cc3)cc2)nc(N2CCOCC2)n1 | > 30 min | 16 min | > 30 min | 3 µg/mL (≈ 5.63 µM) | 7.04 | 7.46 | pIC50 [16]: 8.92 |
| CNCCN(C)C(=O)c1ccc(NC(=O)Nc2ccc(-c3nc(OC)nc(N4CCOCC4)n3)cc2)cc1 | > 30 min | > 30 min | > 30 min | > 100 µg/mL | 6.43 | 6.96 | – |
| CC(C)Oc1nc(-c2ccc(NC(=O)Nc3ccc(C(=O)N(C)CCN(C)C)cc3)cc2)nc(N2CCOCC2)n1 | 23 min | > 30 min | > 30 min | 15 µg/mL (≈ 26.7 µM) | – | – | – |
| CC(C)Oc1nc(-c2ccc(NC(=O)Nc3ccc(C(=O)N4CCN(C)CC4)cc3)cc2)nc(N2CCOCC2)n1 | > 30 min | 17 min | > 30 min | – | – | – | – |
| CN1C2CCC1CC(Oc1nc(-c3ccc(NC(=O)Nc4ccc(C(N)=O)cc4)cc3)nc(N3CCOCC3)n1)C2 (stereo not drawn) | – | 4 min | – | 62 µg/mL (≈ 111 µM) | – | – | – |
| COc1nc(-c2ccc(NC(=O)Nc3ccc(C(=O)N4CCNC(C)(C)C4)cc3)cc2)nc(N2CCOCC2)n1 | > 30 min | 29 min | > 30 min | 61 µg/mL (≈ 112 µM) | 6.95 | 7.52 | pIC50 [10]: 7.73; pIC50 [16]: 8.85 |
| COc1nc(-c2ccc(NC(=O)Nc3ccc(C(=O)N(C)CCN(C)C)cc3)cc2)nc(N2CCOCC2)n1 | > 30 min | 15 min | > 30 min | > 100 µg/mL | 7.47 | 7.82 | – |
| COc1nc(-c2ccc(NC(=O)Nc3ccc(C(=O)NCCN(C)C)cc3)cc2)nc(N2CCOCC2)n1 | > 30 min | > 30 min | > 30 min | > 100 µg/mL | 7.15 | > 7.51 | – |
| CCn1nnc2c(N3CCOCC3)nc(-c3ccc(NC(=O)Nc4ccc(C(=O)N5CCN(C)CC5)cc4)cc3)nc21 | > 30 min | – | > 30 min | – | – | 8.10 | pIC50 [10]: 8.70; inhibition (Mus musculus [17]): Active |
| CC(C)Oc1nc(-c2ccc(NC(=O)Nc3ccc(C(=O)NCCN(C)C)cc3)cc2)nc(N2CCOCC2)n1 | > 30 min | > 30 min | > 30 min | 3 µg/mL (≈ 5.47 µM) | 7.39 | 7.96 | pIC50 [10]: 9.40 |
| CN1CCN(C(=O)c2ccc(NC(=O)Nc3ccc(-c4nc(N5CCOCC5)[nH]c(=O)n4)cc3)cc2)CC1 | – | > 30 min | – | – | < 6.00 | < 6.00 | – |

Further lines, with some results ahead:

| half-life [2] | half-life [4] | half-life [5] | solubility [7] | pIC50 (PC-3) | pIC50 (MDA-MB-361) | SMILES | further results |
| --- | --- | --- | --- | --- | --- | --- | --- |
| > 30 min | 27 min | > 30 min | > 100 µg/mL | – | – | CN(C)CCN(C)C(=O)c1ccc(NC(=O)Nc2ccc(-c3nc(O[C@H]4CCOC4)nc(N4CCOCC4)n3)cc2)cc1 | inhibition (Mus musculus [1]): Active; inhibition (Mus musculus [3]): Active; inhibition (Mus musculus [6]): Active; inhibition (Mus musculus [8]): Active; inhibition (Mus musculus [9]): Active |
| > 30 min | 27 min | > 30 min | 1 µg/mL (≈ 1.62 µM) | 7.74 | 8.30 | O=C(Nc1ccc(C(=O)NCCN2CCCCC2)cc1)Nc1ccc(-c2nc(O[C@H]3CCOC3)nc(N3CCOCC3)n2)cc1 | pIC50 [10]: 9.40 |
| – | > 30 min | – | 4 µg/mL (≈ 6.96 µM) | – | – | CN1CCN(C(=O)c2ccc(NC(=O)Nc3ccc(-c4nc(OC5COC5)nc(N5CCOCC5)n4)cc3)cc2)CC1 | – |
| > 30 min | 28 min | > 30 min | 23 µg/mL (≈ 38.2 µM) | 7.57 | 8.10 | O=C(Nc1ccc(C(=O)NCCN2CCCC2)cc1)Nc1ccc(-c2nc(O[C@H]3CCOC3)nc(N3CCOCC3)n2)cc1 | pIC50 [10]: 9.52 |
| > 30 min | > 30 min | > 30 min | > 100 µg/mL | 7.16 | > 7.51 | COc1nc(-c2ccc(NC(=O)Nc3ccc(C(=O)NCCN4CCCCC4)cc3)cc2)nc(N2CCOCC2)n1 | – |
| > 30 min | 20 min | 15 min | 1 µg/mL (≈ 1.7 µM) | – | – | CN1CCN(C(=O)c2ccc(NC(=O)Nc3ccc(-c4nc(O[C@H]5CCOC5)nc(N5CCOCC5)n4)cc3)cc2)CC1 | – |
| > 30 min | – | 18 min | – | – | – | CN(C)C1CCN(C(=O)c2ccc(NC(=O)Nc3ccc(-c4nc(O[C@H]5CCOC5)nc(N5CCOCC5)n4)cc3)cc2)CC1 | – |
